{"source": "paper PMC11409854", "about": "(Chemical Science, 2024)", "key": {"MRSA [1]": {"system": "MRSA", "experiment": "Time-kill kinetics against exponential phase MRSA", "assay_type": "cell-based, S. aureus", "conditions": "at MIC (vancomycin: same across concentrations)", "method_in_brief": "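Exponential-phase MRSA was exposed to the test compound or vancomycin at the MIC and higher multiples. Viable counts (Log CFU mL−1) were followed over time up to 24 h.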"}, "[2]": {"system": "GFP-MinD in B. subtilis 1981", "experiment": "GFP-MinD localization", "assay_type": "cell-based, Bacillus subtilis", "conditions": "at PEC (vancomycin 0.4 μM, VanNHdipi 0.16 μM)"}, "[3]": {"conditions": "D-Ala-D-Lac versus D-Ala-D-Ala; cited from earlier work"}, "MRSA ATCC 33591 biofilms": {"system": "MRSA ATCC 33591 biofilms", "experiment": "Activity against mature biofilms of MRSA", "assay_type": "cell-based, S. aureus", "conditions": "20 μM, 24 h"}, "[4]": {"system": "vancomycin-resistant strains (VRSA and VRE)", "experiment": "MIC across the panel of vancomycin-resistant strains", "assay_type": "cell-based, Staphylococci and Enterococci", "conditions": "Staphylococcus aureus"}, "B. subtilis 168 [5]": {"system": "B. subtilis 168", "experiment": "Cell wall biosynthesis inhibition assay", "assay_type": "cell-based, Bacillus subtilis", "conditions": "at PEC (vancomycin 0.4 μM, VanNHdipi 0.16 μM)"}, "MRSA [6]": {"system": "MRSA", "experiment": "Antagonization assay with N,N'-diacetyl-L-Lys-D-Ala-D-Ala", "assay_type": "cell-based, S. aureus", "conditions": "Staphylococcus aureus, read-out: MIC in the presence of KAA", "method_in_brief": "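Test compound or vancomycin was pre-incubated with N,N'-diacetyl-L-Lys-D-Ala-D-Ala (KAA) before being added to the MRSA suspension for MIC determination. MIC in the presence of KAA was compared with that without KAA.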"}, "B. subtilis": {"system": "B. subtilis", "experiment": "MIC determination against B. subtilis", "assay_type": "cell-based", "conditions": "Bacillus subtilis"}, "B. subtilis 168 [7]": {"system": "B. subtilis 168", "experiment": "Physiologically effective concentration", "assay_type": "cell-based, Bacillus subtilis", "method_in_brief": "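B. subtilis 168 was grown to mid-log phase (OD500 0.35) and then given different concentrations of the test compound or vancomycin. The acute effect on growth was followed by optical density. The PEC is the concentration at which growth continues at a reduced rate, expressed as a multiple of the MIC.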"}, "[8]": {"system": "B. subtilis 168 newly synthesized cytosolic proteins", "experiment": "2D gel-based proteome analysis with [35S]-methionine pulse labeling", "assay_type": "cell-based, Bacillus subtilis", "conditions": "10 min", "method_in_brief": "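B. subtilis 168 cultures grown to OD500 0.35 were exposed for 10 min to the test compound or vancomycin at the physiologically effective concentration. Newly synthesised cytosolic proteins were pulse-labelled with [35S]-methionine, separated by 2D gel electrophoresis and compared with untreated cells by false-colour overlay (treated red, control green). Proteins were identified by LC-MS; regulation factor is the treated/control ratio.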"}, "[9]": {"system": "MRSA, methicillin-resistant S. aureus (ATCC 33591)", "experiment": "MIC determination", "assay_type": "cell-based", "conditions": "Staphylococcus aureus, ATCC33591|MRSA"}, "[10]": {"system": "clinical isolates of NDM producing K. pneumoniae and E. coli", "experiment": "Checkerboard assay, summary over NDM-producing isolates", "assay_type": "cell-based", "conditions": "for fold decrease in the MIC value: with 16 μg mL^−1 VanNHdipi (7 μM); for fold reduction of the MIC value: with 32 μg mL^−1 VanNHdipi (14 μM), all strains", "method_in_brief": "(§1)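 Carbapenem (meropenem or doripenem) MICs were determined in μg mL−1 against NDM-producing K. pneumoniae and E. coli isolates. Each was tested alone and in the presence of fixed test compound at 16 μg mL−1 (7 μM) or 32 μg mL−1 (14 μM). Fold change is the MIC with compound relative to carbapenem alone.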"}, "[11]": {"system": "K. pneumoniae EN5136 (NDM-1, OXA-1, SHV)", "experiment": "MIC / checkerboard assay, K. pneumoniae EN5136", "assay_type": "cell-based", "conditions": "carbapenem alone", "method_in_brief": "as §1"}, "[12]": {"system": "E. coli EN5141 (NDM-1, OXA-1)", "experiment": "MIC / checkerboard assay, E. coli EN5141", "assay_type": "cell-based", "conditions": "carbapenem alone", "method_in_brief": "as §1"}, "[13]": {"system": "K. pneumoniae R3934 (NDM-1)", "experiment": "MIC / checkerboard assay, K. pneumoniae R3934", "assay_type": "cell-based", "conditions": "carbapenem alone", "method_in_brief": "as §1"}, "[14]": {"system": "K. pneumoniae BAA2146 (NDM-1)", "experiment": "MIC / checkerboard assay, K. pneumoniae BAA2146", "assay_type": "cell-based", "conditions": "carbapenem alone", "method_in_brief": "as §1"}, "K. pneumoniae R3934": {"system": "K. pneumoniae R3934", "experiment": "Time-kill kinetics of carbapenem combinations", "assay_type": "cell-based", "conditions": "carbapenem alone (meropenem 8 μg mL^−1, doripenem 2 μg mL^−1)", "method_in_brief": "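K. pneumoniae R3934 (NDM-1) was exposed to meropenem (4 or 8 μg mL−1) or doripenem (0.5 or 1 μg mL−1) with the test compound at 32 μg mL−1. Controls were untreated cultures and carbapenem alone (meropenem 8, doripenem 2 μg mL−1). Viable counts (Log CFU mL−1) were taken at 2, 4, 6 and 24 h; <50 CFU mL−1 was flagged.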"}, "VIM-1 and IMP-1": {"system": "VIM-1 and IMP-1", "conditions": "cited from earlier work"}, "NDM-1 and VIM-2": {"system": "NDM-1 and VIM-2", "conditions": "cited from earlier work"}, "NDM-1": {"target": "NDM-1 (Klebsiella pneumoniae, UniProt C7C422)", "sequence (C7C422 29-270, looked up)": "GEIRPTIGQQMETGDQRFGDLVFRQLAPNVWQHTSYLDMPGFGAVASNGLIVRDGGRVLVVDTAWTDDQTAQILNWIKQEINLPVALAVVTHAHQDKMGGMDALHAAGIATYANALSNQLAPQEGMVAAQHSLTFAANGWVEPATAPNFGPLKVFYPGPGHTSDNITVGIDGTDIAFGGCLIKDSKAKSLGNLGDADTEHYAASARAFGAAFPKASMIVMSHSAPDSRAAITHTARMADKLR", "experiment": "MBL inhibition, nitrocefin absorbance assay, NDM-1", "assay_type": "biochemical", "method_in_brief": "(§2)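 Absorbance inhibition assay for purified metallo-β-lactamases from a seven-enzyme panel. Nitrocefin served as substrate; enzyme hydrolysis of its β-lactam ring shifts the absorption spectrum, which is monitored by absorbance. IC50 was determined for the test compound.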"}, "IMP-1": {"target": "IMP-1 (Serratia marcescens, UniProt P52699)", "sequence (P52699 19-246, looked up, species assumed)": "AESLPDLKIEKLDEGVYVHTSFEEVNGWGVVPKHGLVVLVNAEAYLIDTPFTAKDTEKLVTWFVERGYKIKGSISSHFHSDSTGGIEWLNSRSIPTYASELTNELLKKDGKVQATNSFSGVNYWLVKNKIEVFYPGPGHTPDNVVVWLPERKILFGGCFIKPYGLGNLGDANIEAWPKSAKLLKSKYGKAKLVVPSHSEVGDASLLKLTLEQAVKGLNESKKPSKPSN", "experiment": "MBL inhibition, nitrocefin absorbance assay, IMP-1", "assay_type": "biochemical", "method_in_brief": "as §2"}}, "note": "pIC50: −log10 of the molar value. Several values for one entry are separate records, joined by “and”; a condition that tells them apart may be missing. Equal entries are not always repeated."}
{"smiles": "CN[C@H](CC(C)C)C(=O)N[C@H]1C(=O)N[C@@H](CC(N)=O)C(=O)N[C@H]2C(=O)N[C@H]3C(=O)N[C@H](C(=O)N[C@H](C(=O)O)c4cc(O)cc(O)c4-c4cc3ccc4O)[C@H](O)c3ccc(c(Cl)c3)Oc3cc2cc(c3O[C@@H]2O[C@H](CO)[C@@H](O)[C@H](O)[C@H]2O[C@H]2C[C@](C)(N)[C@H](O)[C@H](C)O2)Oc2ccc(cc2Cl)[C@H]1O", "note": "[Vancomycin]", "values": [{"measurement": "time to complete eradication", "setting": "MRSA [1]", "value": 24, "unit": "h"}, {"measurement": "MinD delocalization", "setting": "[2]", "value": "did not elicit any MinD protein delocalization"}, {"measurement": "fold reduction in binding affinity", "setting": "[3]", "value": 1000, "unit": "fold"}, {"measurement": "reduction in cell viability within the biofilms", "setting": "MRSA ATCC 33591 biofilms", "value": "minimal activity"}, {"measurement": "MIC", "setting": "[4]", "value": "> 346 µM and > 512 µg/mL"}, {"measurement": "inhibition of cell wall biosynthesis (bubbles on cell surface)", "setting": "B. subtilis 168 [5]", "value": "Bubble-like formations were observed"}, {"measurement": "MIC", "setting": "MRSA [6]", "value": "> 30", "unit": "µM"}, {"measurement": "MIC", "setting": "B. subtilis", "value": 0.2, "unit": "µM"}, {"measurement": "PEC as multiple of MIC", "setting": "B. subtilis 168 [7]; added at OD500 0.35", "value": 2, "unit": "× MIC"}, {"measurement": "physiologically effective concentration (PEC), growth retardation", "setting": "B. subtilis 168 [7]; added at OD500 0.35 (mid-log phase)", "value": 0.4, "unit": "μM"}, {"measurement": "Regulation factor (treated/control), CysC", "setting": "[8]; at PEC (vancomycin 0.4 μM, VanNHdipi 0.16 μM)", "value": "2.3 ± 0.1"}, {"measurement": "Regulation factor (treated/control), GsaB", "setting": "[8]; at PEC", "value": "2.8 ± 0.4"}, {"measurement": "Regulation factor (treated/control), Hom", "setting": "[8]; at PEC", "value": "5.0 ± 3.8"}, {"measurement": "Regulation factor (treated/control), LysA", "setting": "[8]; at PEC", "value": "2.7 ± 0.3"}, {"measurement": "Regulation factor (treated/control), MtnE", "setting": "[8]; at PEC", "value": "2.4 ± 0.3"}, {"measurement": "Regulation factor (treated/control), MurF", "setting": "[8]; at PEC", "value": "4.1 ± 1.6"}, {"measurement": "Regulation factor (treated/control), NfrA", "setting": "[8]; at PEC", "value": "3.3 ± 0.2"}, {"measurement": "Regulation factor (treated/control), RpsB", "setting": "[8]; at PEC", "value": "2.7 ± 0.3"}, {"measurement": "Regulation factor (treated/control), SdhA", "setting": "[8]; at PEC", "value": "3.3 ± 1"}, {"measurement": "Regulation factor (treated/control), ThiG", "setting": "[8]; at PEC", "value": "2.5 ± 0.1"}, {"measurement": "Regulation factor (treated/control), Udk", "setting": "[8]; at PEC", "value": "3.1 ± 0.5"}, {"measurement": "Regulation factor (treated/control), YceC", "setting": "[8]; at PEC", "value": "3.7 ± 0.9"}, {"measurement": "Regulation factor (treated/control), YoxD", "setting": "[8]; at PEC", "value": "2.9 ± 0.1"}, {"measurement": "Regulation factor (treated/control), YpuA", "setting": "[8]; at PEC", "value": "4.4 ± 0.3"}, {"measurement": "Regulation factor (treated/control), YqiG", "setting": "[8]; at PEC", "value": "5.2 ± 1.3"}, {"measurement": "Regulation factor (treated/control), YtrB", "setting": "[8]; at PEC", "value": "4.8 ± 0.5"}, {"measurement": "Regulation factor (treated/control), YtrE.2", "setting": "[8]; at PEC", "value": "18.2 ± 8.98"}, {"measurement": "MIC", "setting": "[9]", "value": 0.6, "unit": "µM"}]}
{"smiles": "C[C@@H](O)[C@H]1C(=O)N2C(C(=O)O)=C(S[C@@H]3CN[C@H](CNS(N)(=O)=O)C3)[C@H](C)[C@H]12", "note": "[Doripenem]", "values": [{"measurement": "MIC", "setting": "[10]", "value": "0.06 to 4", "unit": "µg/mL"}, {"measurement": "fold decrease in the MIC value", "setting": "[10]; NDM producing K. pneumoniae and E. coli", "value": "4-16 fold"}, {"measurement": "fold reduction of the MIC value", "setting": "[10]", "value": "16–32 fold"}, {"measurement": "MIC of carbapenem", "setting": "[11]", "value": 8, "unit": "µg/mL"}, {"measurement": "MIC of carbapenem", "setting": "[12]", "value": 8, "unit": "µg/mL"}, {"measurement": "MIC of carbapenem", "setting": "[13]", "value": 16, "unit": "µg/mL"}, {"measurement": "MIC of carbapenem", "setting": "[14]", "value": 16, "unit": "µg/mL"}, {"measurement": "growth inhibition", "setting": "K. pneumoniae R3934", "value": "no growth inhibition"}]}
{"smiles": "O=C(O)c1ncsc1NS(=O)(=O)c1cccnc1", "note": "[ANT431]", "values": [{"measurement": "fold less active than against NDM-1 and VIM-2", "setting": "VIM-1 and IMP-1", "value": "at least 20 fold"}, {"measurement": "inhibitory activity", "setting": "NDM-1 and VIM-2", "value": "sub-micromolar"}]}
{"smiles": "c1ccc(CNCc2ccccn2)nc1", "note": "[BPYA, bis(pyridin-2-ylmethyl)amine]", "values": [{"measurement": "pIC50", "setting": "NDM-1", "value": 5.92}, {"measurement": "pIC50", "setting": "IMP-1", "value": "< 4.40"}]}
{"smiles": "C[C@@H](O)[C@H]1C(=O)N2C(C(=O)O)=C(S[C@@H]3CN[C@H](C(=O)N(C)C)C3)[C@H](C)[C@H]12", "note": "[Meropenem]", "values": [{"measurement": "MIC", "setting": "[10]", "value": "0.06 to 4", "unit": "µg/mL"}, {"measurement": "fold decrease in the MIC value", "setting": "[10]; NDM-1 expressing K. pneumoniae strains", "value": "2-8 fold"}, {"measurement": "fold reduction of the MIC value", "setting": "[10]", "value": "16–32 fold"}, {"measurement": "MIC of carbapenem", "setting": "[11]", "value": 8, "unit": "µg/mL"}, {"measurement": "MIC of carbapenem", "setting": "[12]", "value": 2, "unit": "µg/mL"}, {"measurement": "MIC of carbapenem", "setting": "[13]", "value": 64, "unit": "µg/mL"}, {"measurement": "MIC of carbapenem", "setting": "[14]", "value": 8, "unit": "µg/mL"}, {"measurement": "growth inhibition", "setting": "K. pneumoniae R3934", "value": "did not show any growth inhibition"}]}
